Screening data deposited in PubChem by The Scripps Research Institute Molecular Screening Center.
MBD2 DNA inh: blocks human MBD2 binding to methylated DNA | TR-FRET, MBD2 binding to methylated oligonucleotide | inhibition, % at 4.4 µM | 0.31% of 370,000 active | AID 686964; in the data active = inhibition above about 13%
Target sequence (Q9UBB5 whole entry, looked up): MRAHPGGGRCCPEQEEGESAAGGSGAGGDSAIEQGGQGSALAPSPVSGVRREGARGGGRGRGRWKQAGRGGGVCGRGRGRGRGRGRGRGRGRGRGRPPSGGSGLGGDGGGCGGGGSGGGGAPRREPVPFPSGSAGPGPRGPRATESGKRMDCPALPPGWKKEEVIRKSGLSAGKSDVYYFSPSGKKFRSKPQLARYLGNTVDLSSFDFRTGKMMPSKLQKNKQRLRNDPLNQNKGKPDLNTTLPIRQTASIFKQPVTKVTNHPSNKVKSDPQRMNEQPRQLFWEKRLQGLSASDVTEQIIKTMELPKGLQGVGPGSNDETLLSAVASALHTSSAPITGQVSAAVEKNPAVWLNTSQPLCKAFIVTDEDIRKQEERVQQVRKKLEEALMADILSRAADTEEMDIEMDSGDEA
TDP2 absorb: TDP2 (human) inhibition, absorbance primary screen; recombinant TDP2, T5PNP hydrolysis, p-nitrophenol absorbance 415 nm; AID 720702; 0.34% of 370,000 active; inhibition, % at 12.8 µM; O95551;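 active = inhibition above the mean of all tested compounds plus 3 SD, set per campaign, cut at about 25% in these data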;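 also: 0% = DMSO with enzyme and 100% = buffer with substrate but no TDP2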
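Test system: Human TDP2 enzyme | Reagent: 5 mM T5PNP | Compound dosing: 12.8 µM single point, 1% DMSO | Incubation: Enzyme reaction with compound for 2 h at 37 °C | Technique: p-Nitrophenol epi absorbance | Read-out: % inhibition relative to enzyme-containing and enzyme-free wells | Benchmarks: High control without enzyme, low control DMSO plus TDP2 | Replicates: Singlicate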
LEDGF integ inh: blocks HIV-1 LEDGF/p75-dependent DNA integration; TR-FRET IN-LEDGF/p75 DNA integration, Eu/Cy5; inhibition, % at 3.7 µM; 0.64% of 370,000 active; AID 743269;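 active = inhibition above the screen-wide mean plus 3 SD, cut at about 13% in these data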;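 also: signal is the Cy5 over europium emission ratio at 671 and 618 nm; 0% = plate median of compound wells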
UHRF1 binding: UHRF1 methyl-DNA binding inhibition; inhibition, % at 4.4 µM; UHRF1 binding to methylated oligo, TR-FRET; 0.75% of 370,000 active; Q96T88; in the data active = inhibition above about 21%;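 also: UHRF1 SRA domain binding a hemimethylated CpG hairpin DNA probe; 0% = median of test compound wells and 100% = reference inhibitor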
Starred values were filed as active, the others as inactive. Most compounds without a hit are left out; they make up all but 1.6% or so of the library.

How did COc1ccc(NC2=C(NC(C)=O)C(=O)c3ccccc3C2=O)cc1 do in these assays?
MBD2 DNA inh: -23.0; TDP2 absorb: 11.5; LEDGF integ inh: -6.2; UHRF1 binding: -18.6

What do the screens show for `Cc1ccc([N+](=O)[O-])cc1NC(=O)c1cccnc1`?
MBD2 DNA inh: 5.0; TDP2 absorb: -14.5; LEDGF integ inh: -5.2; UHRF1 binding: 38.8*

How did COc1ccc(-c2cc3ccc(OCC(C)=O)cc3oc2=O)cc1 do in these assays?
MBD2 DNA inh: 12.2; TDP2 absorb: 7.7; LEDGF integ inh: 10.6; UHRF1 binding: 22.8*

What do the screens show for `Cc1ccc(Cc2c(-c3ccco3)nc3c(C)cc(Br)cn23)cc1`?
MBD2 DNA inh: 1.4; TDP2 absorb: 3.0; LEDGF integ inh: 0.1; UHRF1 binding: 20.9*

What do the screens show for `Cc1ccc(Cl)cc1N1CCN(S(=O)(=O)c2ccc3c(c2)NC(=O)C(C)C(=O)N3)CC1` (stereo not drawn)?
MBD2 DNA inh: -2.0; TDP2 absorb: -5.6; LEDGF integ inh: -0.6; UHRF1 binding: 95.6*

Results for Cn1cc(S(=O)(=O)NCCc2ccccc2)c(=O)n(C)c1=O ?
MBD2 DNA inh: 2.8; TDP2 absorb: 14.3; LEDGF integ inh: -0.8; UHRF1 binding: 0.6

How did COCC(=O)N(C[C@H]1[C@H](c2ccccc2)[C@@H](CO)N1C(=O)NC(C)C)C(C)C do in these assays?
MBD2 DNA inh: 0.8; TDP2 absorb: -5.0; LEDGF integ inh: 2.1; UHRF1 binding: -0.7

Results for CCNc1nc(NCC)nc(N/N=C/c2ccc(OC)cc2)n1 ?
MBD2 DNA inh: 3.2; TDP2 absorb: -3.4; LEDGF integ inh: -0.8; UHRF1 binding: 53.3*

How did O=S(=O)(Nc1ccc(C(O)(C(F)(F)F)C(F)(F)F)cc1)c1cccs1 do in these assays?
MBD2 DNA inh: 2.1; TDP2 absorb: 9.0; LEDGF integ inh: -1.6; UHRF1 binding: 0.1

What do the screens show for `O=C1Cc2ccccc2C(=O)N1`?
MBD2 DNA inh: 4.5; TDP2 absorb: 73.4*; LEDGF integ inh: 24.8*; UHRF1 binding: -2.2

How did CC(=O)N=C1SC2CS(=O)(=O)CC2N1c1c(Cl)cccc1Cl (stereo not drawn) do in these assays?
MBD2 DNA inh: -1.8; TDP2 absorb: 0.2; LEDGF integ inh: -2.0; UHRF1 binding: 23.8*

What do the screens show for `CCCCOc1ccc(C(=O)n2ccc3ccc(-c4ccc5ccn(Cc6cccc(C(=O)OC)c6)c5c4)cc32)cc1`?
MBD2 DNA inh: 1.1; TDP2 absorb: 0.7; LEDGF integ inh: -2.2; UHRF1 binding: -2.1

Results for CC(=O)N1c2ccc(S(=O)(=O)N3CCCC3C(=O)NCc3ccccc3Cl)cc2CC1C (stereo not drawn) ?
MBD2 DNA inh: 2.5; TDP2 absorb: -2.1; LEDGF integ inh: -6.1; UHRF1 binding: 48.9*

Results for CC(C)(C)c1ccc(C#C[C@@H]2C=C[C@@H](O)[C@@H](CO)O2)cc1 ?
MBD2 DNA inh: 6.8; TDP2 absorb: -0.4; LEDGF integ inh: 0.5; UHRF1 binding: 2.0

What do the screens show for `O=CNCC(=O)NC1CCCCCC1`?
MBD2 DNA inh: -2.9; TDP2 absorb: -8.8; LEDGF integ inh: 3.4; UHRF1 binding: 23.8*

What do the screens show for `COc1ccc(CNC(=O)CCNS(=O)(=O)c2ccc3[nH]c(=O)oc3c2)cc1`?
MBD2 DNA inh: -3.1; TDP2 absorb: 2.0; LEDGF integ inh: 3.9; UHRF1 binding: 3.5

Results for Cc1cc(C(=O)CSc2nnc(N)s2)c(C)n1Cc1ccco1 ?
MBD2 DNA inh: 2.3; TDP2 absorb: 7.8; LEDGF integ inh: -2.4; UHRF1 binding: 1.5

Results for O=C(Cn1c(NCCO)nc2ccccc21)c1cccs1 ?
MBD2 DNA inh: 0.3; TDP2 absorb: -0.4; LEDGF integ inh: 0.6; UHRF1 binding: -0.8

What do the screens show for `COc1ccc(/C(O)=C2\C(=O)C(=O)N(CC3CCCO3)C2c2cc(OC)ccc2OC)cc1` (stereo not drawn)?
MBD2 DNA inh: -0.7; TDP2 absorb: 6.4; LEDGF integ inh: 0.6; UHRF1 binding: -2.7

How did CCOc1ccc(-n2cc(-c3ccccc3)c3c(SC(C)C(=O)OC)ncnc32)cc1 (stereo not drawn) do in these assays?
MBD2 DNA inh: 4.9; TDP2 absorb: 4.2; LEDGF integ inh: 6.1; UHRF1 binding: 22.4*

How did CC1=NN(c2ccccc2)C(=O)/C1=C\c1cn(-c2ccccc2)nc1C do in these assays?
MBD2 DNA inh: -2.0; TDP2 absorb: -4.2; LEDGF integ inh: -3.0; UHRF1 binding: 6.2

Results for COc1cc(NC(=O)CCc2nnc3ccc(N4CCCC4)nn23)cc(OC)c1OC ?
MBD2 DNA inh: 7.2; TDP2 absorb: 9.8; LEDGF integ inh: 0.0; UHRF1 binding: 22.6*

How did N#C/C(=C/c1ccc(N2CCCCC2)o1)C(=O)Nc1ccc(Cl)cc1 do in these assays?
MBD2 DNA inh: -2.6; TDP2 absorb: -3.1; LEDGF integ inh: 2.2; UHRF1 binding: 54.2*

Results for CC(C)C(C(=O)NC1CCCC1)N(CC1CCCO1)C(=O)CNS(=O)(=O)c1ccc(F)cc1 (stereo not drawn) ?
MBD2 DNA inh: -2.6; TDP2 absorb: 4.2; LEDGF integ inh: 1.9; UHRF1 binding: 28.2*

What do the screens show for `O=C(NCC1CCN(C(=O)C(=O)c2cccs2)CC1)c1ccc2c(c1)OCO2`?
MBD2 DNA inh: 0.3; TDP2 absorb: 3.8; LEDGF integ inh: -1.6; UHRF1 binding: 7.6

What do the screens show for `CC(=O)N1CCCN(C(=O)C2CCN(c3ncnc4c3sc3cccc(F)c34)CC2)CC1`?
MBD2 DNA inh: -3.9; TDP2 absorb: -7.2; LEDGF integ inh: 2.0; UHRF1 binding: -3.2

Results for COc1ccc(OCCCC(=O)OC(C)C(=O)Nc2ccc(S(N)(=O)=O)cc2)cc1 (stereo not drawn) ?
MBD2 DNA inh: 2.6; TDP2 absorb: -6.8; LEDGF integ inh: 34.6*; UHRF1 binding: 2.6

Results for Cc1c(C2Nc3ccccc3C2C)[nH]c2ccccc12 (stereo not drawn) ?
MBD2 DNA inh: -0.8; TDP2 absorb: 5.7; LEDGF integ inh: 2.1; UHRF1 binding: -0.8

What do the screens show for `Cc1ccc(OCCn2c(CCNC(=O)c3ccc(F)cc3F)nc3ccccc32)cc1`?
MBD2 DNA inh: -1.1; TDP2 absorb: 0.2; LEDGF integ inh: 2.9; UHRF1 binding: 2.6

How did O=S(=O)(NCc1ccc2c(c1)OCO2)c1ccc2c(c1)oc1ccccc12 do in these assays?
MBD2 DNA inh: 2.6; TDP2 absorb: 3.1; LEDGF integ inh: 0.6; UHRF1 binding: 29.4*

How did O=C(OC12CCCN(C1)/C(=C/c1ccc(Cl)cc1)C2)C1CCCCC1 (stereo not drawn) do in these assays?
MBD2 DNA inh: 4.7; TDP2 absorb: 3.9; LEDGF integ inh: -1.5; UHRF1 binding: 1.5

What do the screens show for `CCN(C[C@H]1N[C@@](CC)(C(=O)OC)[C@H]2C(=O)N(C)C(=O)[C@@H]12)C(=O)Nc1ccc(C(F)(F)F)cc1`?
MBD2 DNA inh: 3.2; TDP2 absorb: 7.3; LEDGF integ inh: 3.6; UHRF1 binding: 3.7

What do the screens show for `COc1ccc(N2CC(C(=O)N/N=C/c3ccc([N+](=O)[O-])cc3)CC2=O)cc1` (stereo not drawn)?
MBD2 DNA inh: -2.8; TDP2 absorb: 4.2; LEDGF integ inh: -0.3; UHRF1 binding: -1.2

Results for Cc1ccc(SC2CCN(C(=O)C3CCC(=O)N(C4CC4)C3)CC2)cc1 (stereo not drawn) ?
MBD2 DNA inh: 6.8; TDP2 absorb: 17.2; LEDGF integ inh: 2.5; UHRF1 binding: 22.2*

Results for O=C(CN1C(=O)/C(=C/c2ccco2)SC1=S)Nc1ccc(O)c(C(=O)O)c1 ?
MBD2 DNA inh: 7.2; TDP2 absorb: 4.0; LEDGF integ inh: 46.9*; UHRF1 binding: 58.4*
